Experimental data taken from article PMC4077163 (Bioorganic & medicinal chemistry letters, 2014).
Square brackets hold non-standard residues; d marks the D form. Peptide text beside a SMILES is read from it. * marks the point of attachment. pY = N[C@@H](Cc1ccc(OP(=O)(O)O)cc1)C(=O)O; Hydrocinnamoyl = O=C(CCc1ccccc1)*; Ac6c = NC1(C(=O)O)CCCCC1; Cbz = O=C(OCc1ccccc1)*

How the values were obtained:
[1] = target: T1, Grb2 SH2 domain (Homo sapiens, UniProt P62993); test: Isothermal titration calorimetry; type: binding; settings: for ΔG° / ΔH° / −TΔS°: ITC, 25 °C, HEPES (50 mM), NaCl (150 mM), pH 7.45 ± 0.05; for potency relative to indolyl compound 10: from ITC data of Table 1
T1 sequence (P62993 60-152 limits assumed): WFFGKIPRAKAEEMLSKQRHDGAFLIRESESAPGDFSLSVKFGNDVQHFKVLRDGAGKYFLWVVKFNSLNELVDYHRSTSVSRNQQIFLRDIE
In short: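 Tripeptide phosphotyrosine-analogue ligands were titrated against the Grb2 SH2 domain by ITC at 25 °C in 50 mM HEPES, 150 mM NaCl, pH 7.45 ± 0.05. Ka, ΔG°, ΔH° and ΔS° were taken from the titrations. Each ligand had three or more runs. The n value of each run was normalized by adjusting ligand concentration, then the runs were averaged.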

[2] = target: T1, Grb2 SH2 domain; test: Literature affinity; type: binding; settings: ratio of literature IC50 values, more potent than 3

CC(=O)N[C@@H](Cc1ccc(OP(=O)(O)O)cc1)C(=O)NC1(C(=O)N[C@@H](CC(N)=O)C(N)=O)CCCCC1 [Compound 7] (HELM PEPTIDE1{[ac].[O=C([C@H](Cc1ccc(OP(=O)(O)O)cc1)N[*:1])[*:2]].[O=C(C1(N[*:1])CCCCC1)[*:2]].N.[am]}$$$$V2.0)
Kd [1]: 143 nM
ΔG° [1]: -9.3 ± 0.1 kcal/mol
ΔH° [1]: -8.5 ± 0.4 kcal/mol
−TΔS° [1]: -0.8 ± 0.4 kcal/mol

NC(=O)C[C@H](NC(=O)C1(NC(=O)[C@H](Cc2ccc(OP(=O)(O)O)cc2)NC(=O)OCc2ccccc2)CCCCC1)C(N)=O [Compound 8] (Cbz-[pY]-[Ac6c]-Asn-NH2)
Kd [1]: 154 nM
ΔG° [1]: -9.3 ± 0.1 kcal/mol
ΔH° [1]: -9.3 ± 0.3 kcal/mol
−TΔS° [1]: 0.0 ± 0.1 kcal/mol

NC(=O)C[C@H](NC(=O)C1(NC(=O)[C@H](Cc2ccc(OP(=O)(O)O)cc2)NC(=O)OCc2cccc(N)c2)CCCCC1)C(N)=O [Compound 9]
Kd [1]: 114 nM
ΔG° [1]: -9.5 ± 0.1 kcal/mol
ΔH° [1]: -9.1 ± 0.5 kcal/mol
−TΔS° [1]: -0.4 ± 0.3 kcal/mol
potency relative to 3 [2]: about 65 fold

Cn1cc(CCC(=O)N[C@@H](Cc2ccc(OP(=O)(O)O)cc2)C(=O)NC2(C(=O)N[C@@H](CC(N)=O)C(N)=O)CCCCC2)c2ccccc21 [Compound 10]
Kd [1]: 87.7 nM
ΔG° [1]: -9.6 ± 0.1 kcal/mol
ΔH° [1]: -10.0 ± 0.3 kcal/mol
−TΔS° [1]: +0.4 ± 0.1 kcal mol^−1

NC(=O)C[C@H](NC(=O)C1(NC(=O)[C@H](Cc2ccc(OP(=O)(O)O)cc2)NC(=O)CCc2ccccc2)CCCCC1)C(N)=O [Compound 11] (Hydrocinnamoyl-[pY]-[Ac6c]-Asn-NH2)
Kd [1]: 42.7 nM
ΔG° [1]: -10.1 ± 0.1 kcal/mol
ΔH° [1]: -9.5 ± 0.5 kcal/mol
−TΔS° [1]: -0.6 ± 0.1 kcal/mol
potency relative to indolyl compound 10 [1]: about two-fold more potent

NC(=O)C[C@H](NC(=O)C1(NC(=O)[C@H](Cc2ccc(OP(=O)(O)O)cc2)NC(=O)CCC2CCCCC2)CCCCC1)C(N)=O [Compound 12]
Kd [1]: 34.7 nM
ΔG° [1]: -10.2 ± 0.1 kcal/mol
ΔH° [1]: -10.0 ± 0.5 kcal/mol
−TΔS° [1]: -0.2 ± 0.1 kcal/mol
potency relative to indolyl compound 10 [1]: about two-fold more potent
